Source: ChEMBL document CHEMBL4814057, “4-4-(Anilinomethyl)-3-[4-(trifluoromethyl)phenyl]-1H-pyrazol-1-ylbenzoic acid derivatives as potent anti-gram-positive bacterial agents” (Eur J Med Chem, 2021)
In brackets after ≈: the same amount, converted by molar mass. Activity calls are given as the source filed them. The calls are words filed in the database; no cut-off is given here.

Tests used:
Staphylococcus aureus [1] = assay: Antimicrobial activity against methicillin-susceptible Staphylococcus aureus ATCC 25923 assessed as bacterial growth inhibitions by CLSI protocol based microdilution method; assay type: functional
Staphylococcus aureus [2] = assay: Antimicrobial activity against antibiotic-resistant Staphylococcus aureus BM-2312 assessed as bacterial growth inhibitions by CLSI protocol based microdilution method; assay type: functional
Staphylococcus aureus [3] = assay: Antimicrobial activity against methicillin-resistant Staphylococcus aureus ATCC 33591 assessed as bacterial growth inhibitions by CLSI protocol based microdilution method; assay type: functional
Staphylococcus aureus [4] = assay: Antimicrobial activity against methicillin-resistant Staphylococcus aureus ATCC 700699 assessed as bacterial growth inhibitions by CLSI protocol based microdilution method; assay type: functional
Staphylococcus aureus [5] = assay: Antimicrobial activity against methicillin-resistant Staphylococcus aureus ATCC 33592 assessed as bacterial growth inhibitions by CLSI protocol based microdilution method; assay type: functional
[6] = tested on: Staphylococcus epidermidis; assay: Antimicrobial activity against methicillin-resistant Staphylococcus epidermidis ATCC 700296 assessed as bacterial growth inhibitions by CLSI protocol based microdilution method; assay type: functional
Bacillus subtilis = assay: Antimicrobial activity against Bacillus subtilis ATCC 6623 assessed as bacterial growth inhibitions by CLSI protocol based microdilution method; assay type: functional
Summary of the method: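 Broth microdilution starting at 50 µg/ml with 2-fold serial dilutions; run in triplicate.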

Enterococcus faecium = assay: Antimicrobial activity against vancomycin-resistant Enterococcus faecium ATCC 700221 assessed as bacterial growth inhibitions by CLSI protocol based microdilution method; assay type: functional
Enterococcus faecalis = assay: Antimicrobial activity against vancomycin-susceptible Enterococcus faecalis ATCC 29212 assessed as bacterial growth inhibitions by CLSI protocol based microdilution method

Structure (SMILES) | MIC (Staphylococcus aureus [1]) [µg/mL] | MIC (Staphylococcus aureus [2]) [µg/mL] | MIC (Staphylococcus aureus [3]) [µg/mL] | MIC (Staphylococcus aureus [4]) [µg/mL] | MIC (Staphylococcus aureus [5]) [µg/mL] | MIC [6] [µg/mL] | MIC (Bacillus subtilis) [µg/mL] | MIC (Enterococcus faecium) | MIC (Enterococcus faecalis)
O=C(O)c1ccc(-n2cc(CNc3cc(C(F)(F)F)ccc3F)c(-c3ccc(C(F)(F)F)cc3)n2)cc1 | 1.56 (≈ 2.98 µM) | 0.78 (≈ 1.49 µM) | 0.78 (≈ 1.49 µM) | 0.78 (≈ 1.49 µM) | 1.56 (≈ 2.98 µM) | 3.12 (≈ 5.96 µM) | 0.78 (≈ 1.49 µM) | 1.56 µg/mL (≈ 2.98 µM) | 6.25 µg/mL (≈ 11.9 µM)
O=C(O)c1ccc(-n2cc(CNc3ccc(Br)cc3)c(-c3ccc(C(F)(F)F)cc3)n2)cc1 | 0.78 (≈ 1.51 µM) | 0.78 (≈ 1.51 µM) | 0.78 (≈ 1.51 µM) | 0.78 (≈ 1.51 µM) | 1.56 (≈ 3.02 µM) | 3.12 (≈ 6.04 µM) | 0.78 (≈ 1.51 µM) | 0.78 µg/mL (≈ 1.51 µM) | 6.25 µg/mL (≈ 12.1 µM)
O=C(O)c1ccc(-n2cc(CNc3cccc(Br)c3)c(-c3ccc(C(F)(F)F)cc3)n2)cc1 | 0.78 (≈ 1.51 µM) | 0.78 (≈ 1.51 µM) | 0.78 (≈ 1.51 µM) | 1.56 (≈ 3.02 µM) | 0.78 (≈ 1.51 µM) | 3.12 (≈ 6.04 µM) | 0.78 (≈ 1.51 µM) | 1.56 µg/mL (≈ 3.02 µM) | 6.25 µg/mL (≈ 12.1 µM)
O=C(O)c1ccc(-n2cc(CNc3cc(Cl)cc(C(F)(F)F)c3)c(-c3ccc(C(F)(F)F)cc3)n2)cc1 | 0.78 (≈ 1.44 µM) | 0.78 (≈ 1.44 µM) | 0.78 (≈ 1.44 µM) | 0.78 (≈ 1.44 µM) | 0.78 (≈ 1.44 µM) | 1.56 (≈ 2.89 µM) | 0.78 (≈ 1.44 µM) | 0.78 µg/mL (≈ 1.44 µM) | 6.25 µg/mL (≈ 11.6 µM)
O=C(O)c1ccc(-n2cc(CNc3cccc(C(F)(F)F)c3)c(-c3ccc(C(F)(F)F)cc3)n2)cc1 | 1.56 (≈ 3.09 µM) | 1.56 (≈ 3.09 µM) | 0.78 (≈ 1.54 µM) | 0.38 (≈ 0.752 µM) | 0.78 (≈ 1.54 µM) | 1.56 (≈ 3.09 µM) | 0.78 (≈ 1.54 µM) | 1.56 µg/mL (≈ 3.09 µM) | 6.25 µg/mL (≈ 12.4 µM)
O=C(O)c1ccc(-n2cc(CNc3cc(C(F)(F)F)cc(C(F)(F)F)c3)c(-c3ccc(C(F)(F)F)cc3)n2)cc1 | 0.78 (≈ 1.36 µM) | 0.78 (≈ 1.36 µM) | 0.78 (≈ 1.36 µM) | 0.78 (≈ 1.36 µM) | 0.78 (≈ 1.36 µM) | 1.56 (≈ 2.72 µM) | 0.78 (≈ 1.36 µM) | 0.78 µg/mL (≈ 1.36 µM) | 0.78 µg/mL (≈ 1.36 µM)
O=C(O)c1ccc(-n2cc(CNc3ccc(F)c(Cl)c3F)c(-c3ccc(C(F)(F)F)cc3)n2)cc1 | 1.56 (≈ 3.07 µM) | 1.56 (≈ 3.07 µM) | 1.56 (≈ 3.07 µM) | 1.56 (≈ 3.07 µM) | 1.56 (≈ 3.07 µM) | 1.56 (≈ 3.07 µM) | 0.78 (≈ 1.54 µM) | 1.56 µg/mL (≈ 3.07 µM) | 6.25 µg/mL (≈ 12.3 µM)
O=C(O)c1ccc(-n2cc(CNc3cc(F)c(C(F)(F)F)c(F)c3)c(-c3ccc(C(F)(F)F)cc3)n2)cc1 | 1.56 (≈ 2.88 µM) | 1.56 (≈ 2.88 µM) | 1.56 (≈ 2.88 µM) | 1.56 (≈ 2.88 µM) | 1.56 (≈ 2.88 µM) | 3.12 (≈ 5.76 µM) | 0.78 (≈ 1.44 µM) | 6.25 µg/mL (≈ 11.5 µM) | 12.5 µg/mL (≈ 23.1 µM)
O=C(O)c1ccc(-n2cc(CNc3cccc(F)c3)c(-c3ccc(C(F)(F)F)cc3)n2)cc1 | 3.12 (≈ 6.85 µM) | 3.12 (≈ 6.85 µM) | 3.12 (≈ 6.85 µM) | 3.12 (≈ 6.85 µM) | 3.12 (≈ 6.85 µM) | 6.25 (≈ 13.7 µM) | 1.56 (≈ 3.43 µM) | 6.25 µg/mL (≈ 13.7 µM) | 25 µg/mL (≈ 54.9 µM)
O=C(O)c1ccc(-n2cc(CNc3cc(F)c(C(F)(F)F)cc3F)c(-c3ccc(C(F)(F)F)cc3)n2)cc1 | 0.78 (≈ 1.44 µM) | 0.78 (≈ 1.44 µM) | 0.78 (≈ 1.44 µM) | 0.78 (≈ 1.44 µM) | 0.78 (≈ 1.44 µM) |  | 0.78 (≈ 1.44 µM) | 0.78 µg/mL (≈ 1.44 µM) | 1.56 µg/mL (≈ 2.88 µM)
O=C(O)c1ccc(-n2cc(CNc3ccc(Br)c(Cl)c3)c(-c3ccc(C(F)(F)F)cc3)n2)cc1 | 0.78 (≈ 1.42 µM) | 0.78 (≈ 1.42 µM) | 0.78 (≈ 1.42 µM) | 0.78 (≈ 1.42 µM) | 0.78 (≈ 1.42 µM) | 0.78 (≈ 1.42 µM) | 0.78 (≈ 1.42 µM) | 0.78 µg/mL (≈ 1.42 µM) | 1.56 µg/mL (≈ 2.83 µM)
O=C(O)c1ccc(-n2cc(CNc3cccc(Cl)c3F)c(-c3ccc(C(F)(F)F)cc3)n2)cc1 | 1.56 (≈ 3.18 µM) | 0.78 (≈ 1.59 µM) | 1.56 (≈ 3.18 µM) | 3.12 (≈ 6.37 µM) | 1.56 (≈ 3.18 µM) |  | 0.78 (≈ 1.59 µM) | 0.78 µg/mL (≈ 1.59 µM) | 
O=C(O)c1ccc(-n2cc(CNc3ccc(Br)c(C(F)(F)F)c3)c(-c3ccc(C(F)(F)F)cc3)n2)cc1 | 3.12 (≈ 5.34 µM) | 3.12 (≈ 5.34 µM) | 0.78 (≈ 1.33 µM) | 3.12 (≈ 5.34 µM) | 3.12 (≈ 5.34 µM) | 12.5 (≈ 21.4 µM) | 3.12 (≈ 5.34 µM) | 0.78 µg/mL (≈ 1.33 µM) | 
NS(=O)(=O)c1ccc(NCc2cn(-c3ccc(C(=O)O)cc3)nc2-c2ccc(C(F)(F)F)cc2)cc1 | 50 (≈ 96.8 µM) | 50 (≈ 96.8 µM) | 50 (≈ 96.8 µM) | 0.39 (≈ 0.755 µM) | 50 (≈ 96.8 µM) | 50 (≈ 96.8 µM) | 50 (≈ 96.8 µM) | inactive | inactive
O=C(O)c1ccc(-n2cc(CNc3cc(Br)cc(C(F)(F)F)c3)c(-c3ccc(C(F)(F)F)cc3)n2)cc1 | 0.78 (≈ 1.33 µM) | 0.78 (≈ 1.33 µM) | 3.12 (≈ 5.34 µM) | 0.78 (≈ 1.33 µM) | 0.78 (≈ 1.33 µM) | 1.56 (≈ 2.67 µM) | 0.78 (≈ 1.33 µM) | 0.78 µg/mL (≈ 1.33 µM) | 0.78 µg/mL (≈ 1.33 µM)
